Series [1] concerns the target ATP-dependent translocase ABCB1 (Homo sapiens, UniProt P08183). Briefly: Reversal of human ABCB1-mediated multidrug resistance in HEK293/MDR19 cells assessed as fold change in colchicine IC50 at 1 uM after 72 hrs by CCK8 relative to colchicine IC50. It is filed as cell-based. The procedure, abridged:
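Cells were seeded at 5000/well for 24 h, then given colchicine, etoposide, mitoxantrone or topotecan ± non-toxic modulator (0.5–3.0 μM) for 72 h, with DMSO up to 0.5%. IC50 came from fitted curves (mean ± SD, three experiments). Fold-reversal = IC50 without modulator ÷ IC50 with modulator.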

The test system of a further series is HEK293. Briefly: Effect on Colchicine-induced cytotoxicity against HEK293 cells assessed as fold change in colchicine IC50 at 1 uM after 72 hrs by CCK8 assay relative to colchicine IC50. In kind it is cell-based. As to conditions: human, hek293, 72 h. The procedure, abridged:
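Reversal assay in parental pcDNA-HEK293 and transfected HEK293 lines (ABCB1 for colchicine, ABCC1 for etoposide, ABCG2 for mitoxantrone/topotecan). Substrate drug series was given with or without nontoxic modulator (0.5, 1.0, 2.0 or 3.0 μM) for 72 h, with a CCK-8 read-out. Fold-reversal is substrate IC50 without modulator divided by IC50 with modulator. Three independent experiments.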

Series [2] has as its system S1. Briefly: Induction of apoptosis in human S1 cells assessed as necrotic cells at 5 uM incubated for 48 hrs by annexin V/propidium iodide staining based flow cytometry (reference value: 0.2%). In kind it is functional. Background: In flow cytometry, cells or beads pass a laser one at a time.
Series [3] deals with S1. Description: Induction of apoptosis in human S1 cells assessed as late apoptotic cells at 5 uM incubated for 48 hrs by annexin V/propidium iodide staining based flow cytometry (reference value: 3.6%). In kind it is functional. The gist of the method:
(§1)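 S1 cells were exposed for 48 h to DMSO, 10 μM compound, 5 μM topotecan, or 5 μM topotecan plus 10 μM compound. They were then stained with 1.25 μg/mL annexin V–FITC and 0.1 mg/mL PI for 15 min at room temperature. 10000 cells per sample were analysed by flow cytometry; three independent experiments.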

The test system of series [4] is S1. Description: Induction of apoptosis in human S1 cells assessed as early apoptotic cells at 5 uM incubated for 48 hrs by annexin V/propidium iodide staining based flow cytometry (reference value: 2%). In kind it is functional. The procedure, abridged:
as §1

Series [5] deals with S1. Description: Induction of apoptosis in human S1 cells assessed as viable cells at 5 uM incubated for 48 hrs by annexin V/propidium iodide staining based flow cytometry (reference value: 94.1%). It is filed as functional. As to conditions: S1, 48 h, read-out: Activity.

The values below come from ChEMBL document CHEMBL4627381, “Licochalcone A Selectively Resensitizes ABCG2-Overexpressing Multidrug-Resistant Cancer Cells to Chemotherapeutic Drugs” (J Nat Prod, 2020).

Sequence of ATP-dependent translocase ABCB1 (P08183 whole entry): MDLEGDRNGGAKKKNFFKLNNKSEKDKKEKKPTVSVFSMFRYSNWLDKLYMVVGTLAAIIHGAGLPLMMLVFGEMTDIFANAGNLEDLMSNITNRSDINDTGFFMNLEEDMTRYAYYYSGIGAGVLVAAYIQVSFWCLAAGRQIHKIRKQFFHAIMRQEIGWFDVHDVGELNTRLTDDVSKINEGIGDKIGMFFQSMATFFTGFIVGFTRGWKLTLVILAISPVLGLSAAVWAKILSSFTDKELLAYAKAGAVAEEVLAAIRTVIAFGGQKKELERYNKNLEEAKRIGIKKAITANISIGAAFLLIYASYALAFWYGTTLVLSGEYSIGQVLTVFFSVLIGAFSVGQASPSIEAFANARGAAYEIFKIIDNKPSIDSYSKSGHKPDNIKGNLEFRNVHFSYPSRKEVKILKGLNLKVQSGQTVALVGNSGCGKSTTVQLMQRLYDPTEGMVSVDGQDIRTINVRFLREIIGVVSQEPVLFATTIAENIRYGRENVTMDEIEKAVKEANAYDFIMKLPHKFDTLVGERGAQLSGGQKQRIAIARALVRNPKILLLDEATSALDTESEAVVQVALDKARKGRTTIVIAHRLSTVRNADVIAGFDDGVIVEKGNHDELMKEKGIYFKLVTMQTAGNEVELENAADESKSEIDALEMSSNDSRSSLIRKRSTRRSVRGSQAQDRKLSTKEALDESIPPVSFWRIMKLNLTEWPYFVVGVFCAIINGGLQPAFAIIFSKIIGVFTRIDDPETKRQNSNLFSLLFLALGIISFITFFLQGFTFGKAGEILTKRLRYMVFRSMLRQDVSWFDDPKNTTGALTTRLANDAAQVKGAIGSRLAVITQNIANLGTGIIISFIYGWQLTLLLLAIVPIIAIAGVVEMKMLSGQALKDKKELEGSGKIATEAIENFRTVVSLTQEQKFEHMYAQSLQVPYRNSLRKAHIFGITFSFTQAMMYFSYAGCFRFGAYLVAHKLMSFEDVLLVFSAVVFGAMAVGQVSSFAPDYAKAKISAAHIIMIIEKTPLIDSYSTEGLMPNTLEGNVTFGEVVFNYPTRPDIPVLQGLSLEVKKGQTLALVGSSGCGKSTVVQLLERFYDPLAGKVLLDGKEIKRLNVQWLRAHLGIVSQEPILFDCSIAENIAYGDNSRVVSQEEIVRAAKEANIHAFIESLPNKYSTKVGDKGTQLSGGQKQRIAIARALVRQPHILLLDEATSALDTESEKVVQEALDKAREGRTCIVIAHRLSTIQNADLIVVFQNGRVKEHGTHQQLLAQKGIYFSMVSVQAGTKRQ

Turning to `COc1cc2c(cc1OC)CN(CCc1ccc(NC(=O)c3cc(OC)c(OC)cc3NC(=O)c3cnc4ccccc4c3)cc1)CC2`, the “fold change (FC)” value is 12.5 in series [1] and 1.1 in the series with HEK293.

Consider `CC[C@@]1(O)C(=O)OCc2c1cc1n(c2=O)Cc2cc3c(CN(C)C)c(O)ccc3nc2-1` [TOPOTECAN], for which the results for the Activity in the series with S1 [2], with S1 [3] and with S1 [4] were 3.5%, 22.7% and 31.2%, respectively. Moreover, the viability at 5 µM in the series on S1 [5] stood at 42.7%.
